Measurements taken from ChEMBL document CHEMBL1140915, “Second-generation highly potent and selective inhibitors of the hepatitis C virus NS3 serine protease” (J Med Chem, 2009).

Key:
[1] = Selectivity for HCV NS3 protease over human neutrophil elastase
How it was run: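 Compounds were also assayed against human neutrophil elastase. Selectivity is expressed as the HNE/HCV ratio of the two enzyme potencies.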

[2] = Inhibition of HCV NS3 protease in absence of human serum; set-up: species or system Hepacivirus hominis
How it was run: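 Continuous enzymatic assay using NS4A-tethered single-chain HCV NS3 serine protease, without human serum. Ki* is the equilibrium constant, which includes the reversible covalent ketone–serine bond. Compounds were tested as P1 diastereomer mixtures (2:1 to 1:2) that equilibrate rapidly under assay conditions.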

Hepatitis C virus = experiment: Antiviral activity against HCV assessed as inhibition of virus replication by cell based assay in absence of human serum; format: functional, Hepacivirus hominis
How it was run: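 Replicon-based cellular assay run without human serum. EC90 is the concentration that inhibits replicon replication by 90%. Compounds were tested as rapidly equilibrating P1 diastereomer mixtures.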

| Ratio [1] | Ki [2] | EC90 (Hepatitis C virus) | Compound |
| --- | --- | --- | --- |
| 8200 | 13 nM | 70 nM | CCCCC(NC(=O)[C@@H]1[C@@H]2[C@H](CN1C(=O)[C@@H](NC(=O)NC(CN1C(=O)CC(C)(C)CC1=O)C(C)(C)C)C(C)(C)C)C2(C)C)C(=O)C(=O)NCC (single isomer, unassigned) |
| 220 | 32 nM | 80 nM | C=CCNC(=O)C(=O)C(CCCC)NC(=O)[C@@H]1[C@@H]2[C@H](CN1C(=O)C(NC(=O)NC(CN1C(=O)CC(C)(C)CC1=O)C(C)(C)C)C1(C)Cc3ccccc3C1)C2(C)C (single isomer, unassigned) |
| 910 | 21 nM | 80 nM | CCCCC(NC(=O)[C@@H]1[C@@H]2[C@H](CN1C(=O)[C@@H](NC(=O)NC(CN1C(=O)CC(C)(C)CC1=O)C(C)(C)C)C(C)(C)C)C2(C)C)C(=O)C(=O)NCCC (single isomer, unassigned) |
| 90 | 12 nM | 100 nM | C=CCNC(=O)C(=O)C(CCCC)NC(=O)[C@@H]1[C@@H]2[C@H](CN1C(=O)[C@@H](NC(=O)NC(CN1C(=O)CN(c3ccccc3)CC1=O)C(C)(C)C)C(C)(C)C)C2(C)C (single isomer, unassigned) |
| 1200 | 19 nM | 250 nM | C=CCNC(=O)C(=O)C(CCCC)NC(=O)[C@@H]1[C@@H]2[C@H](CN1C(=O)[C@@H](NC(=O)N[C@@H](CN1C(=O)CN(C)C1=O)C(C)(C)C)C(C)(C)C)C2(C)C (stereo partly drawn) |
| 3800 | 6 nM | 200 nM | C=CCNC(=O)C(=O)C(CCCC)NC(=O)[C@@H]1[C@@H]2[C@H](CN1C(=O)[C@@H](NC(=O)NC(CN1C(=O)CC3(CCCC3)CC1=O)C(C)(C)C)C(C)(C)C)C2(C)C (single isomer, unassigned) |
| 1800 | 4 nM | 100 nM | C=CCNC(=O)C(=O)C(CCCC)NC(=O)[C@@H]1[C@@H]2[C@H](CN1C(=O)C(NC(=O)NC(CN1C(=O)CC(C)(C)CC1=O)C(C)(C)C)C1Cc3ccccc3C1)C2(C)C (single isomer, unassigned) |
| 6100 | 5 nM | 30 nM | CCCCC(NC(=O)[C@@H]1[C@@H]2[C@H](CN1C(=O)[C@@H](NC(=O)N[C@@H](CN1C(=O)CC(C)(C)CC1=O)C(C)(C)C)C(C)(C)C)C2(C)C)C(=O)C(=O)NC1CC1 (stereo partly drawn) |
| 1000 | 4 nM | 45 nM | C=CCNC(=O)C(=O)C(CCCC)NC(=O)[C@@H]1[C@@H]2[C@H](CN1C(=O)C(NC(=O)NC(CN1C(=O)CC(C)(C)CC1=O)C(C)(C)C)C1(C)CCCCC1)C2(C)C (single isomer, unassigned) |
| 2500 | 22 nM | 80 nM | CCCCC(NC(=O)[C@@H]1[C@@H]2[C@H](CN1C(=O)[C@@H](NC(=O)N[C@@H](CN1C(=O)CC(C)(C)CC1=O)C(C)(C)C)C(C)(C)C)C2(C)C)C(=O)C(=O)NCc1ccccn1 (stereo partly drawn) |
| 9500 | 5 nM | 70 nM | C=CCNC(=O)C(=O)C(CCCC)NC(=O)[C@@H]1[C@@H]2[C@H](CN1C(=O)[C@@H](NC(=O)N[C@@H](CN1C(=O)C3CC3C1=O)C(C)(C)C)C(C)(C)C)C2(C)C (stereo partly drawn) |
| 4300 | 4 nM | 150 nM | C=CCNC(=O)C(=O)C(CCCC)NC(=O)[C@@H]1[C@@H]2[C@H](CN1C(=O)[C@@H](NC(=O)NC(CN1C(=O)CCNC1=O)C(C)(C)C)C(C)(C)C)C2(C)C (single isomer, unassigned) |
| 7200 | 8 nM | 500 nM | C=CCNC(=O)C(=O)C(CCCC)NC(=O)[C@@H]1[C@@H]2[C@H](CN1C(=O)[C@@H](NC(=O)NC(CN1C(=O)COCC1=O)C(C)(C)C)C(C)(C)C)C2(C)C (single isomer, unassigned) |
| 2000 | 13 nM | 230 nM | C=CCNC(=O)C(=O)C(CCCC)NC(=O)[C@@H]1[C@@H]2[C@H](CN1C(=O)[C@@H](NC(=O)NC(CN1C(=O)CCC1=O)C(C)(C)C)C(C)(C)C)C2(C)C (single isomer, unassigned) |
| 6400 | 7 nM | 40 nM | C=CCNC(=O)C(=O)C(CC1CCC1)NC(=O)[C@@H]1[C@@H]2[C@H](CN1C(=O)[C@@H](NC(=O)N[C@@H](CN1C(=O)CC(C)(C)CC1=O)C(C)(C)C)C(C)(C)C)C2(C)C (stereo partly drawn) |
| 1100 | 14 nM | 40 nM | CCCCC(NC(=O)[C@@H]1[C@@H]2[C@H](CN1C(=O)[C@@H](NC(=O)N[C@@H](CN1C(=O)CC(C)(C)CC1=O)C(C)(C)C)C(C)(C)C)C2(C)C)C(=O)C(=O)NCc1ccccc1 (stereo partly drawn) |
| 2500 | 8 nM | 40 nM | C=CCNC(=O)C(=O)C(CCCC)NC(=O)[C@@H]1[C@@H]2[C@H](CN1C(=O)[C@@H](NC(=O)NC(CN1C(=O)CC(C)(CC)CC1=O)C(C)(C)C)C(C)(C)C)C2(C)C (single isomer, unassigned) |
| 1600 | 8 nM | 60 nM | C=CCNC(=O)C(=O)C(CCCC)NC(=O)[C@@H]1[C@@H]2[C@H](CN1C(=O)[C@@H](NC(=O)NC(CN1C(=O)N(C)C(C)(C)C1=O)C(C)(C)C)C(C)(C)C)C2(C)C (single isomer, unassigned) |
| 2500 | 11 nM | 250 nM | C=CCNC(=O)C(=O)C(CCCC)NC(=O)[C@@H]1[C@@H]2[C@H](CN1C(=O)[C@@H](NC(=O)N[C@@H](CN1C(=O)NC(C)(C)C1=O)C(C)(C)C)C(C)(C)C)C2(C)C (stereo partly drawn) |
| 500 | 30 nM | 750 nM | C=CCNC(=O)C(=O)C(CCCC)NC(=O)[C@@H]1[C@@H]2[C@H](CN1C(=O)[C@@H](NC(=O)N[C@@H](CN1C(=O)c3ccccc3C1=O)C(C)(C)C)C(C)(C)C)C2(C)C (stereo partly drawn) |
| 1600 | 4 nM | 40 nM | C=CCNC(=O)C(=O)C(CCC)NC(=O)[C@@H]1[C@@H]2[C@H](CN1C(=O)[C@@H](NC(=O)NC(CN1C(=O)CC(C)(C)CC1=O)C(C)(C)C)C(C)(C)C)C2(C)C (single isomer, unassigned) |
| 3100 | 7 nM | 35 nM | C=CCNC(=O)C(=O)C(CCCC)NC(=O)[C@@H]1[C@@H]2[C@H](CN1C(=O)[C@@H](NC(=O)N[C@@H](CN1C(=O)CCC(C)(C)C1=O)C(C)(C)C)C(C)(C)C)C2(C)C (stereo partly drawn) |
| 7000 | 6 nM | 60 nM | C=CCNC(=O)C(=O)C(CCCC)NC(=O)[C@@H]1[C@@H]2[C@H](CN1C(=O)[C@@H](NC(=O)NC(CN1C(=O)C3CCC(C3)C1=O)C(C)(C)C)C(C)(C)C)C2(C)C (single isomer, unassigned) |
| 1400 | 7 nM | 60 nM | C=CCNC(=O)C(=O)C(CCCC)NC(=O)[C@@H]1[C@@H]2[C@H](CN1C(=O)[C@@H](NC(=O)NC(CN1C(=O)CCN(C)C1=O)C(C)(C)C)C(C)(C)C)C2(C)C (single isomer, unassigned) |
| 900 | 12 nM | 100 nM | CCCCC(NC(=O)[C@@H]1[C@@H]2[C@H](CN1C(=O)[C@@H](NC(=O)NC(CN1C(=O)CC(C)(C)CC1=O)C(C)(C)C)C(C)(C)C)C2(C)C)C(=O)C(=O)NCc1cccs1 (single isomer, unassigned) |
| 230 | 2 nM | 40 nM | C#CCCC(NC(=O)[C@@H]1[C@@H]2[C@H](CN1C(=O)[C@@H](NC(=O)NC(CN1C(=O)CC(C)(C)CC1=O)C(C)(C)C)C(C)(C)C)C2(C)C)C(=O)C(=O)NCC=C (single isomer, unassigned) |
